Reference: ChEMBL document CHEMBL4477197, “Antitumor Activity of Spicatoside A by Modulation of Autophagy and Apoptosis in Human Colorectal Cancer Cells” (J Nat Prod, 2016)
The source made the active and inactive calls. The calls are words filed in the database; no cut-off is given here.

What was measured:
[1] = tested on: HCT-116; test: Induction of apoptosis in human HCT116 cells at 30 uM after 48 hrs by Annexin V-FITC/propidium iodide staining based flow cytometry; assay type: functional
In short: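 HCT116 cells were treated 48 h, then resuspended in binding buffer at 1 × 10^6 cells/mL. They were stained with annexin V-FITC and PI for 20 min at room temperature in the dark, diluted and analyzed immediately by flow cytometry for annexin V-positive cells. n = 3.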

[2] = tested on: HCT-116; test: Cell cycle arrest in human HCT116 cells assessed as accumulation at subG1 phase at 30 uM after 48 hrs by propidium iodide staining based flow cytometry; assay type: functional
[3] = tested on: HCT-116; test: Induction of apoptosis in human HCT116 cells assessed as caspase 8 cleavage at 30 uM upto 48 hrs by Western blot analysis; assay type: functional, cell-based
In short: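 Time course: HCT116 cells were exposed to 30 μM compound for 6, 12, 24, 36 and 48 h. LC3-II, beclin 1, cleaved caspase-8 and cleaved PARP were measured by Western blot (SDS-PAGE, PVDF, ECL) with β-actin as internal standard.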

[4] = tested on: HCT-116; test: Induction of apoptosis in human HCT116 cells assessed as activation of caspase 9 at 10 to 30 uM after 48 hrs by Western blot analysis; assay type: functional, cell-based
In short: (§1)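 HCT116 cells were treated with the indicated concentrations for 48 h. Lysates were prepared in SDS sample buffer and 10–30 μg protein was separated by SDS-PAGE, blotted to PVDF and blocked in 5% BSA. Cleaved caspase-8, -9, -3 and PARP were detected by ECL.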

[5] = Inhibition of PI3K/Akt/mTOR in human HCT116 cells assessed as upregulation of PTEN at 10 to 30 uM after 24 hrs by Western blot analysis; assay type: cell-based
In short: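 HCT116 cells (RPMI 1640, 10% FBS, 37 °C, 5% CO2) exposed to the compound for 24 h, then lysed in 2× SDS sample buffer with NaF and orthovanadate and boiled. BCA-normalised protein (10−30 μg) run on 6−15% SDS-PAGE and blotted to PVDF. Blocked in 5% BSA/PBS-Tween, probed for PI3K, PTEN, Akt and mTOR, and detected by ECL. Blots are representative of three determinations.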

[6] = tested on: HCT-116; test: Induction of autophagy in human HCT116 cells assessed as upregulation of LAMP1 expression at 10 to 30 uM after 24 hrs by Western blot analysis; assay type: functional, cell-based
In short: (§2)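 HCT116 cells were cultured 24 h with the indicated concentrations. Lysates were made in SDS buffer with NaF and orthovanadate and quantified by BCA; 10–30 μg protein was separated by 6–15% SDS-PAGE and transferred to PVDF. After 5% BSA blocking, blots were probed for LC3-II, beclin 1, p62, LAMP1 and cathepsin D, with ECL detection.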

[7] = tested on: HCT-116; test: Induction of apoptosis in human HCT116 cells assessed as increase in t-BID levels after 48 hrs by Western blot analysis; assay type: functional, cell-based
[8] = tested on: HCT-116; test: Induction of apoptosis in human HCT116 cells assessed as activation of PARP cleavage at 10 to 30 uM after 48 hrs by Western blot analysis; assay type: functional, cell-based; in short: as §1
[9] = biological target: Cellular tumor antigen p53 (Homo sapiens) (UniProt P04637); test: Induction of p53 expression in human HCT116 cells assessed as increase in p21 levels after 24 hrs by Western blot analysis; assay type: cell-based
[10] = Inhibition of PI3K/Akt/mTOR in human HCT116 cells assessed as downregulation of PI3K p101 at 10 to 30 uM after 24 hrs by Western blot analysis; assay type: cell-based
In short: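 HCT116 cells were lysed after 24 h with the indicated concentrations. PI3K, PTEN, Akt and mTOR were immunoblotted (SDS-PAGE, PVDF, 5% BSA block, ECL).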

[11] = tested on: HCT-116; test: Induction of autophagy in human HCT116 cells assessed as vacuole formation in cytoplasm at 20 uM by inverted phase contrast microscopy relative to control; assay type: functional, cell-based
In short: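 HCT116 cells were exposed to 20 μM compound or vehicle. Cytoplasmic vacuoles were inspected and photographed under an inverted phase-contrast microscope at 100×.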

[12] = tested on: HCT-116; test: Induction of apoptosis in human HCT116 cells assessed as activation of caspase 8 at 10 to 30 uM after 48 hrs by Western blot analysis; assay type: functional, cell-based; in short: as §1
[13] = tested on: HCT-116; test: Induction of autophagy in human HCT116 cells assessed as formation of acidic vesicular organelles at 20 uM after 24 hrs by acridine orange staining based assay relative to control; assay type: functional, cell-based
In short: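 Cells were seeded at 1 × 10^5/well, grown 24 h, then treated 24 h with 20 μM compound, 2.5 nM bafilomycin A1, or both. They were stained with acridine orange (2 μg/mL) for 15 min and washed in DPBS. AO-positive cells were quantified by high-content imaging and expressed as an index versus vehicle. Triplicates.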

[14] = tested on: HCT-116; test: Induction of autophagy in human HCT116 cells assessed as accumulation of LC3-2 at 20 uM after 24 hrs in presence of bafilomycin A1 by Western blot analysis; assay type: functional, cell-based
In short: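 HCT116 cells were exposed 24 h to 20 μM compound, 2.5 nM bafilomycin A1, or both together. LC3-II was measured by Western blot with β-actin as internal standard. Blots are representative of three separate determinations.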

[15] = tested on: HCT-116; test: Antitumor activity against human HCT116 cells xenografted in BALB/c-nu mouse assessed as inhibition of tumor weight at 2.5 mg/kg, ip administered three times per week for 28 days measured post dosing relative to control; assay type: functional; settings: HCT-116, ip, 672 h
In short: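 Nude mice bearing subcutaneous HCT116 flank tumors (2 × 10^6 cells) were randomized at ~200 mm3, five per group. Dosing was 2.5 or 5 mg/kg ip in saline/0.5% Tween 80, three times weekly for 28 days, with vehicle controls. Tumors were excised on day 28 and weighed; inhibition was expressed against the vehicle group.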

[16] = Toxicity in BALB/c-nu mouse xenografted with human HCT116 cells assessed as overt toxicity at 2.5 to 5 mg/kg, ip administered three times per week for 28 days measured during compound dosing relative to control; assay type: organism-based; settings: in vivo, 672 h
In short: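 Nude mice carried subcutaneous flank HCT116 implants (2 × 10^6 cells in 200 μL medium). At about 200 mm3 they were randomised into groups of five. Compound at 2.5 or 5 mg/kg in saline with 0.5% Tween 80 was given ip three times weekly for 4 weeks; controls received vehicle. Body weight was monitored throughout for toxicity.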

[17] = tested on: HCT-116; test: Induction of autophagy in human HCT116 cells assessed as upregulation of cathepsin D expression at 10 to 30 uM after 24 hrs by Western blot analysis; assay type: functional, cell-based; in short: as §2
[18] = tested on: HCT-116; test: Induction of apoptosis in human HCT116 cells assessed as increase in cytochrome c levels in cytosol after 48 hrs by Western blot analysis; assay type: functional, cell-based
[19] = biological target: MAP kinase p38 (Homo sapiens) (UniProt O15264+Q15759+Q16539+P53778); test: Induction of p38 phosphorylation in human HCT116 cells after 24 hrs by Western blot analysis; assay type: cell-based
[20] = tested on: HCT-116; test: Induction of autophagy in human HCT116 cells assessed as increase in beclin 1 expression at 30 uM at 24 hrs by Western blot analysis; assay type: functional, cell-based
[21] = tested on: HCT-116; test: Induction of apoptosis in human HCT116 cells assessed as upregulation of Bax levels at 10 to 30 uM after 48 hrs by Western blot analysis; assay type: functional, cell-based

Cellular tumor antigen p53 (Homo sapiens), sequence (P04637 whole entry, looked up): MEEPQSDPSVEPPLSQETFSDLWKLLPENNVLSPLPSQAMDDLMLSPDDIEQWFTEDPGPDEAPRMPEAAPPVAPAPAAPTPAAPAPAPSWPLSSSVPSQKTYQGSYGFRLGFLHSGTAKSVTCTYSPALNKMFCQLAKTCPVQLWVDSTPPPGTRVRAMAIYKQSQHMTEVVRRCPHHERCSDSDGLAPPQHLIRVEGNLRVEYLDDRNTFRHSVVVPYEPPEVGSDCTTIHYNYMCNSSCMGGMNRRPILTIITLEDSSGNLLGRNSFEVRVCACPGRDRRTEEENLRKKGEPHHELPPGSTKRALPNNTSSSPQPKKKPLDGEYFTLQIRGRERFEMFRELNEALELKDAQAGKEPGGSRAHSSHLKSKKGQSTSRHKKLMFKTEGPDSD

With `C[C@H]1CC[C@@]2(OC1)O[C@H]1C[C@H]3[C@@H]4CC=C5C[C@@H](O)C[C@@H](O[C@@H]6O[C@H](C)[C@H](O)[C@H](O[C@@H]7OC[C@@H](O)[C@H](O)[C@H]7O)[C@H]6O[C@@H]6O[C@H](CO)[C@@H](O)[C@H](O)[C@H]6O)[C@]5(C)[C@H]4CC[C@]3(C)[C@H]1[C@@H]2C` the Activity [1] was 24.58%, the Activity [2] was 45.37% and the Activity [3] was “Active”. For the same compound, the Activity [4] was “Active”, the inhibition [5] was “Active” and the Activity [6] was “Active”. The Activity [7] was “Dose-dependent effect”, the Activity [8] was “Active” and the Activity [9] was “Dose-dependent effect”. For the same compound, the inhibition [10] was “Active”, the Activity [11] was “Active” and the Activity [12] was “Active”. For the same compound, the Activity [13] was “Active”, the Activity [14] was “Active” and the inhibition in vivo at 2.5 mg/kg [15] was 43%. For the same compound, the Activity [16] was “Non-Toxic”, the Activity [17] was “Active” and the Activity [18] was “Dose-dependent effect”. For the same compound, the Activity [19] was “Dose-dependent effect”, the Activity [20] was “Active” and the Activity [21] was “Active”.
